# In ChEMBL document CHEMBL4765427, “A low toxic CRM1 degrader: Synthesis and anti-proliferation on MGC803 and HGC27” (Eur J Med Chem, 2020):
# Calls of active or inactive are those of the source. The rule behind the calls is not given here.
# Legend:
# [1] = tested on: MGC-803; test: Antiproliferative activity against human MGC-803 cells by MTT assay; assay type: functional, cell-based
# Outline: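 They were seeded at 5×10⁴/well and cultured overnight, then exposed to compound for 24 h. MTT (5 mg/mL solution) was added for 4 h at 37 °C, formazan was dissolved in DMSO, and absorbance was read at 490 nm. Each experiment was run three times.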
# [2] = biological target: Cellular tumor antigen p53 (Homo sapiens) (UniProt P04637); test: Induction of p53 cytoplasmic translocation in human MGC-803 cells at 5 uM measured after 24 hrs in presence of proteasome inhibitor MG132 by immunoprecipitation method; assay type: cell-based; conditions: filed as modulator, dose 10.0 µM, in the assay text read “at 10 uM” for “at 5 uM”
# Cellular tumor antigen p53 (Homo sapiens), sequence (P04637 whole entry, looked up): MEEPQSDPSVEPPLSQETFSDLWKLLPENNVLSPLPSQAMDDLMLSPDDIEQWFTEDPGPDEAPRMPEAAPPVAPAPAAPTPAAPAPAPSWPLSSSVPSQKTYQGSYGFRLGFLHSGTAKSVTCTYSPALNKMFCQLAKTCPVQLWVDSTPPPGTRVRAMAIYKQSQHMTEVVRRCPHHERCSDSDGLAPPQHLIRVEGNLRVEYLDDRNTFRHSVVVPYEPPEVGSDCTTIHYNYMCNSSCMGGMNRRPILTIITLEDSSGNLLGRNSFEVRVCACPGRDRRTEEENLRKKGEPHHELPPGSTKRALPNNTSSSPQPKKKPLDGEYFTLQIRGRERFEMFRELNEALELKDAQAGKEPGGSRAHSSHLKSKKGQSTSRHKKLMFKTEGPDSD
# Outline: (§1)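 Cells pretreated with 0.05 μM MG132 for 1 h, then exposed to compound for 24 h. Proteins co-precipitated with anti-p53 antibody and detected by immunoblot.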
# [3] = biological target: Exportin-1 (Homo sapiens) (UniProt O14980); test: Induction of CRM1 degradation in human HGC-27 cells assessed as reduction in CRM1 expression at 5 uM measured after 24 hrs by Western blot analysis; assay type: cell-based
# Exportin-1 (Homo sapiens), sequence (O14980 whole entry): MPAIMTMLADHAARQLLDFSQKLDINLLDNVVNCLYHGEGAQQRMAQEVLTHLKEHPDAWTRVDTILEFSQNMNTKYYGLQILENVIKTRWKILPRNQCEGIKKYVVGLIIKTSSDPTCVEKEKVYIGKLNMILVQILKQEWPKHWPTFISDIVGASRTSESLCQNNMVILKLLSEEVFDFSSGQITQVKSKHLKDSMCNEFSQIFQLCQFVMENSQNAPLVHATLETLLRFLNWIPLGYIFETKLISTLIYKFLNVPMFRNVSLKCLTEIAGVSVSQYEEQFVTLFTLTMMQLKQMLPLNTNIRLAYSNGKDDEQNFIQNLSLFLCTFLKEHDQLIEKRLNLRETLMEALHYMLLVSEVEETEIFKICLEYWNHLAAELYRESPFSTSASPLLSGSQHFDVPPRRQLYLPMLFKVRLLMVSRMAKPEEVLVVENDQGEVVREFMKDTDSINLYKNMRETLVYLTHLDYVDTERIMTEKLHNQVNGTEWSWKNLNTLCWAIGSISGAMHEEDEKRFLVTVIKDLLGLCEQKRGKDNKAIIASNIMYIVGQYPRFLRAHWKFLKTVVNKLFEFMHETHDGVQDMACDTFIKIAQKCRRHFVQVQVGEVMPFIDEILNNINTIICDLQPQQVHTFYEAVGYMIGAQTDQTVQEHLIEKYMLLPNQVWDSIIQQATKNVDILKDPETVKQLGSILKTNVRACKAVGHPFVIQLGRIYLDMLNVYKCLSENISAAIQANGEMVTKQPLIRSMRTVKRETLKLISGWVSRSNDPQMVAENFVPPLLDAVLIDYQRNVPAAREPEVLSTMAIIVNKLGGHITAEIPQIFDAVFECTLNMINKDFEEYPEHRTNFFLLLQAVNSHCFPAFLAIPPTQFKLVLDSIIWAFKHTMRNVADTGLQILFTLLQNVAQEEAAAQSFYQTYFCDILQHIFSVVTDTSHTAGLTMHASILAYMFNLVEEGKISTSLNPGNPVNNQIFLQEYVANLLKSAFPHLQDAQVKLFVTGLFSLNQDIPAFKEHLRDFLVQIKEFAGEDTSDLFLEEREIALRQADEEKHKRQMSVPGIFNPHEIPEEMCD
# Outline: (§2)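 MGC803 and HGC27 cells were exposed to 5 μM compound for 24 h with or without 0.05 μM MG132. CRM1 protein was measured by Western blot on RIPA lysates, with BCA normalization, SDS-PAGE/PVDF transfer and ECL detection.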
# [4] = biological target: Exportin-1 (Homo sapiens) (UniProt O14980); test: Induction of CRM1 degradation in human MGC-803 cells assessed as reduction in CRM1 expression at 5 uM measured after 24 hrs in presence of proteasome inhibitor MG132 by Western blot analysis; assay type: cell-based; outline: as §2
# [5] = biological target: Cellular tumor antigen p53 (Homo sapiens) (UniProt P04637); test: Induction of p53 cytoplasmic translocation in human MGC-803 cells assessed as increase in p53 bound BCL2 expression at 10 uM measured after 6 hrs in presence of proteasome inhibitor MG132 by DAPI staining based immunofluorescence assay; conditions: filed as modulator
# [6] = biological target: Exportin-1 (Homo sapiens) (UniProt O14980); test: Induction of CRM1 degradation in human MGC-803 cells assessed as increase in p53 accumulation in nucleus at 10 uM measured after 6 hrs by DAPI staining based immunofluorescence assay; assay type: cell-based
# Outline: (§3)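 MGC803 cells were exposed to 10 μM compound for 0 or 6 h. They were fixed in 4% paraformaldehyde for 30 min, permeabilized with 0.1% Triton X-100 for 10 min and blocked with 10% goat serum for 30 min. Staining used anti-Ranbp1 or anti-p53 (green) with DAPI nuclei, and nuclear localization was imaged by confocal microscopy.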
# [7] = biological target: Exportin-1 (Homo sapiens) (UniProt O14980); test: Induction of CRM1 degradation in human MGC-803 cells assessed as reduction in CRM1 expression measured after 24 hrs by Western blot analysis; assay type: cell-based
# [8] = biological target: Exportin-1 (Homo sapiens) (UniProt O14980); test: Induction of CRM1 degradation in human HGC-27 cells assessed as reduction in CRM1 expression at 5 uM measured after 24 hrs in presence of proteasome inhibitor bortezomib by Western blot analysis; assay type: cell-based
# [9] = biological target: Cellular tumor antigen p53 (Homo sapiens) (UniProt P04637); test: Induction of p53 cytoplasmic translocation in human MGC-803 cells assessed as increase in p53 bound BCL-XL expression at 5 uM measured after 24 hrs in presence of proteasome inhibitor MG132 by immunoprecipitation method; assay type: cell-based; conditions: filed as modulator, dose 10.0 µM, in the assay text read “at 10 uM” for “at 5 uM”; outline: as §1
# [10] = biological target: Exportin-1 (Homo sapiens) (UniProt O14980); test: Induction of CRM1 degradation in human MGC-803 cells assessed as reduction in CRM1 expression at 5 uM measured after 24 hrs in presence of proteasome inhibitor bortezomib by Western blot analysis; assay type: cell-based
# [11] = biological target: Exportin-1 (Homo sapiens) (UniProt O14980); test: Induction of CRM1 degradation in human MGC-803 cells assessed as reduction in CRM1 expression at 5 uM measured after 24 hrs by Western blot analysis; assay type: cell-based; outline: as §2
# [12] = biological target: Exportin-1 (Homo sapiens) (UniProt O14980); test: Induction of CRM1 degradation in human MGC-803 cells assessed as increase in Ranbp1 accumulation in nucleus at 10 uM measured after 6 hrs by DAPI staining based immunofluorescence assay; assay type: cell-based; outline: as §3
# [13] = biological target: Cellular tumor antigen p53 (Homo sapiens) (UniProt P04637); test: Induction of p53 cytoplasmic translocation in human MGC-803 cells assessed as increase in p53 bound BCL2 expression at 5 uM measured after 24 hrs in presence of proteasome inhibitor MG132 by immunoprecipitation method; assay type: cell-based; conditions: filed as modulator, dose 10.0 µM, in the assay text read “at 10 uM” for “at 5 uM”; outline: as §1
# [14] = biological target: Exportin-1 (Homo sapiens) (UniProt O14980); test: Induction of CRM1 degradation in human HGC-27 cells assessed as reduction in CRM1 expression at 5 uM measured after 24 hrs in presence of proteasome inhibitor MG132 by Western blot analysis; assay type: cell-based; outline: as §2
# [15] = biological target: Cellular tumor antigen p53 (Homo sapiens) (UniProt P04637); test: Induction of p53 cytoplasmic translocation in human MGC-803 cells at 5 uM measured after 6 hrs in presence of proteasome inhibitor MG132 by DAPI staining based immunofluorescence assay; assay type: cell-based; conditions: filed as modulator, dose 10.0 µM, in the assay text read “at 10 uM” for “at 5 uM”
# Outline: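 Cells pretreated ±0.05 μM MG132 for 1 h, then compound for 6 h. Fixed in 4% paraformaldehyde for 30 min, permeabilized with 0.1% Triton X-100 for 10 min, blocked with 10% normal goat serum for 30 min. Stained with p53 antibody (green) and DAPI nuclei, imaged by confocal microscopy.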
# [16] = biological target: Cellular tumor antigen p53 (Homo sapiens) (UniProt P04637); test: Induction of p53 cytoplasmic translocation in human MGC-803 cells assessed as increase in p53 bound BCL-XL expression at 10 uM measured after 6 hrs in presence of proteasome inhibitor MG132 by DAPI staining based immunofluorescence assay; conditions: filed as modulator
# [17] = biological target: Exportin-1 (Homo sapiens) (UniProt O14980); test: Induction of CRM1 degradation in human HGC-27 cells assessed as reduction in CRM1 expression measured after 24 hrs by Western blot analysis; assay type: cell-based; conditions: dose 1.25-10 µM
SMILES,IC50 [1],Activity [2],Activity [3],Activity [4],Activity [5],Activity [6],Activity [7],Activity [8],Activity [9],Activity [10],Activity [11],Activity [12],Activity [13],Activity [14],Activity [15],Activity [16],Activity [17]
O=C1C=CC[C@H](COc2ccc3c(c2)OCO3)O1,12 µM,,,,,,,,,,,,,,,,
Cc1ccc(C(C)C)c(OC[C@H]2CC=CC(=O)O2)c1,,Active,Active,inactive,Active,Active,Dose-dependent effect,inactive,Active,inactive,Active,Active,Active,inactive,Active,Active,Dose-dependent effect
O=c1[nH]cc(F)c(=O)[nH]1 [FLUOROURACIL],24.8 µM,,,,,,,,,,,,,,,,
